Experimental findings from article PMC9064382 (RSC Advances, 2019) are described below.

Common to all, as to format: in vitro ADME
One data set has as its target T1, hOATP1B1 (Homo sapiens, UniProt Q9Y6L6).
T1 sequence (Q9Y6L6 1-691): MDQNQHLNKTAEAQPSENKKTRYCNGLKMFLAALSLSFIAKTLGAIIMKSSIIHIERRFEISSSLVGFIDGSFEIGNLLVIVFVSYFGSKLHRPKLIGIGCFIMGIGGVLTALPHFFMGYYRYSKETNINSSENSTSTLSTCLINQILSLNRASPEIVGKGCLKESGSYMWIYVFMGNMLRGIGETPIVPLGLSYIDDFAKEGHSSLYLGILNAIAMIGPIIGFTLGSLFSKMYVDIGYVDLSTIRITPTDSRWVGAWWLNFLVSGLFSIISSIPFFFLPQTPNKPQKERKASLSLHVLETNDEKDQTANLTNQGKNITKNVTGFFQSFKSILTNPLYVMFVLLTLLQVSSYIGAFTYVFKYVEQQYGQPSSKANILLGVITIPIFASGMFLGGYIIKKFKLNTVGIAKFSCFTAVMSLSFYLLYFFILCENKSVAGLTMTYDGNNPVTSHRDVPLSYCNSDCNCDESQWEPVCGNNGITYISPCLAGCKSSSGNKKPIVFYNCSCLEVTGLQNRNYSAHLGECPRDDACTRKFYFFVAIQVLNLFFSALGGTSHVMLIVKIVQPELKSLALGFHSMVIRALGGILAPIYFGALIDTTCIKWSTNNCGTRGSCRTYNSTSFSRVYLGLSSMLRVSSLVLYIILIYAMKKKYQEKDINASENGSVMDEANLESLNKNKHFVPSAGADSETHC

In the next data set the target is T2, hOATP1B3 (Homo sapiens, UniProt Q9NPD5).
T2 sequence (Q9NPD5 1-702): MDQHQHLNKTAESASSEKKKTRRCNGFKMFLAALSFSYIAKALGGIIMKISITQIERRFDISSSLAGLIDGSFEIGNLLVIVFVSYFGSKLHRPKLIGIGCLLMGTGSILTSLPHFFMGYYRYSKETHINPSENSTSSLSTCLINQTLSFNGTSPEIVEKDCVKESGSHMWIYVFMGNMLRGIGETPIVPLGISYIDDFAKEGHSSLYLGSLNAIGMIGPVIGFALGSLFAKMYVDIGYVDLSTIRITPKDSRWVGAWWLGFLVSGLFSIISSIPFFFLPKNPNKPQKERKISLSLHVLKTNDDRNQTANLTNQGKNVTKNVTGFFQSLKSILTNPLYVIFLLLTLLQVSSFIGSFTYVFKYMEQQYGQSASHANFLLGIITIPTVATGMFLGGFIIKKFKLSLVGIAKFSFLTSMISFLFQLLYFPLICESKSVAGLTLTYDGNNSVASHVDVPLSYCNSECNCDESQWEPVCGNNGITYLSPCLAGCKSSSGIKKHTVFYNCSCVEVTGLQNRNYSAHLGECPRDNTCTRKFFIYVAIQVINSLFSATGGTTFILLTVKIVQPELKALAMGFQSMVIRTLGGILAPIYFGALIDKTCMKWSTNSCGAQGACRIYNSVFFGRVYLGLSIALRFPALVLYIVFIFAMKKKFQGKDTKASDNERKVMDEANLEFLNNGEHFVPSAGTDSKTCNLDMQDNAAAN

In a further data set the target is T3, hOCT2 (Homo sapiens, UniProt O15244).
T3 sequence (O15244 1-555): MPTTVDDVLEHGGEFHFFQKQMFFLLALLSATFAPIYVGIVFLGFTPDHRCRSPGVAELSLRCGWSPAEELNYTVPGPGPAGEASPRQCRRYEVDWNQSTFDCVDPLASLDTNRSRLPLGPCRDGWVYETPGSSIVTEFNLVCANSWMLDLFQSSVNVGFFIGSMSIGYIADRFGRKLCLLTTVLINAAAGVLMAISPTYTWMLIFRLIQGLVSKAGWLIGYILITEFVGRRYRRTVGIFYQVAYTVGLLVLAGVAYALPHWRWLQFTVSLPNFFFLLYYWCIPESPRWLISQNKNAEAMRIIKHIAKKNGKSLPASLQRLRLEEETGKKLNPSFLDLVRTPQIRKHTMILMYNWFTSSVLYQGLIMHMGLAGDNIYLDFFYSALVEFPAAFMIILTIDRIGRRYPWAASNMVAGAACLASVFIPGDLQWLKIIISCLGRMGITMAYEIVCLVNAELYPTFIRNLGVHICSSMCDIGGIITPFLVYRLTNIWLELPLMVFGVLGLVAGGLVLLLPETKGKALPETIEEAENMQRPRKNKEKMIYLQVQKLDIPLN
Kind of data set: Inhibition of 14C-TEA uptake in hOCT2-transfected cells by liquorice ingredients. Conditions: 5 min.

The target in the next data set is T4, hOCT1 (Homo sapiens, UniProt O15245).
T4 sequence (O15245 1-554): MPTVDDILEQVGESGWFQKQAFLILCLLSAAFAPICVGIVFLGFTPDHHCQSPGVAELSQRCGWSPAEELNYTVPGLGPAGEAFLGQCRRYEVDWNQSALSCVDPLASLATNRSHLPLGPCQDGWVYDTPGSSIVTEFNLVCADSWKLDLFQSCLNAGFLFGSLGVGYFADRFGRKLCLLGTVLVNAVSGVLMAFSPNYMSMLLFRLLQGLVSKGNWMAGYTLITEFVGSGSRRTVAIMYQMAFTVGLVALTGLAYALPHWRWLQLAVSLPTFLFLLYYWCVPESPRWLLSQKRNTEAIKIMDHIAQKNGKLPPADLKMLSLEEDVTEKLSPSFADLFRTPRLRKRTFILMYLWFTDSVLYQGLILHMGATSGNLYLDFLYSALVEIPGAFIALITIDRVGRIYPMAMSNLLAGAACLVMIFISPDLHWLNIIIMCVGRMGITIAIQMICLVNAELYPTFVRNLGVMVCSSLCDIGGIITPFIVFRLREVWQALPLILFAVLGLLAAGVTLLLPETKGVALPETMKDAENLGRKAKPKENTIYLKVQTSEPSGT
Kind of data set: Inhibition of 14C-TEA uptake in hOCT1-transfected cells by liquorice ingredients. Conditions: read-out: IC50 on hOCT1; 14C-TEA probe, 5 min. The essentials:
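Transfected and mock cells were seeded at 2 × 10^5/well and grown 48 h. They were then exposed at 37 °C to test compound at 1, 3, 10, 30 and 100 μmol L−1 (DMSO <0.2%) with either 5 μmol L−1 14C-PAH for 2 min (hOAT1) or 5 μmol L−1 14C-TEA for 5 min (hOCT1). Uptake was stopped with cold DPBS and three rinses, cells lysed in 0.1 mol L−1 NaOH, counted by liquid scintillation (dpm), and IC50 calculated.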

As for `C=CC(C)(C)c1cc(/C=C/C(=O)c2ccc(O)cc2)c(OC)cc1O` [licochalcone A], the IC50 turned out to be 1270 nM at hOATP1B1 (read-out: IC50 on hOATP1B1, 3H-ES probe, 2 min); 1910 nM on hOATP1B3 (read-out: IC50 on hOATP1B3, 3H-ES probe, 2 min); 6.61 µM on hOCT2 (read-out: IC50 on hOCT2, 14C-TEA probe); 14 µM on hOCT1. Further, the “inhibition of hOATP1B1” value against hOATP1B1 (screening at 100 μm) is recorded as “strong inhibitors”. For the same compound, at hOATP1B3 (screening at 100 μm), the “inhibition of hOATP1B3” value is listed as “strong inhibitors”. In addition, the “inhibitory rate on hOCT2” value against hOCT2 (100 μm, 5 μmol L^−1 14C-TEA) is 91.76%.
